Results reported in ChEMBL document CHEMBL1667800, “Synthesis, DNA/RNA affinity and antitumour activity of new aromatic diamidines linked by 3,4-ethylenedioxythiophene” (Eur J Med Chem, 2011).
Active and inactive are the calls of the source. The rule behind the calls is not given here.

Key:
Calf thymus DNA [1] = test: Binding affinity to calf thymus DNA minor groove assessed as DNA CD band at compound over DNA molar ratio of < 0.2 by circular dichroism titration; type: nucleic-acid assay; conditions: Bos taurus
How it was run: (§1)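 CD titration of polynucleotide (2.0 × 10^-5 mol dm^-3, as phosphate) with added compound over a range of r = [compound]/[polynucleotide]. Na-cacodylate buffer, pH 7.0, I = 0.05 mol dm^-3, 1 cm quartz cuvette. ct-DNA was sonicated and filtered before use. Changes in the polynucleotide CD band and induced CD bands were followed.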

Caco-2 = test: Cytotoxicity against human Caco2 cells after 72 hrs by MTT assay; type: functional; conditions: Caco-2, 72 h
How it was run: (§2)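 Cells were seeded at 2 × 10^4 cells/mL and attached overnight at 37 °C, 5% CO2. They were then exposed for 72 h to compounds from aqueous stocks (working solutions 10^-3–10^-6 mol dm^-3). MTT was added for 4 h at 37 °C, formazan dissolved in DMSO, and absorbance read at 570 nm. GI50 is the mean ± SD of three independent experiments run in triplicate.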

HeLa [2] = test: Cytotoxicity against human HeLa cells after 72 hrs by MTT assay; type: functional; how it was run: as §2
[3] = Cytotoxicity against MDCK cells after 72 hrs by MTT assay; type: cell-based, Canis lupus familiaris; conditions: dog; how it was run: as §2
HEp-2 = test: Cytotoxicity against human Hep2 cells after 72 hrs by MTT assay; type: functional; conditions: HEp-2, 72 h; how it was run: as §2
Calf thymus DNA [4] = test: Binding affinity to calf thymus DNA assessed as batochromic effect at compound over DNA molar ratio of 0.2 by UV-Vis spectra; type: nucleic-acid assay; conditions: Bos taurus
How it was run: (§3)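 UV-Vis titration of compound (c = 1.97 × 10^-5 mol dm^-3 in the shown example) with ct-DNA. Na-cacodylate buffer, pH 7.0, I = 0.05 mol dm^-3, 1 cm quartz cuvette. Absorbance at the maximum was tracked against c(ct-DNA). Ks and n were obtained by non-linear least-squares Scatchard fitting.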

Nucleic Acid [5] = test: Binding affinity to ds-RNA assessed as RNA CD band at compound over RNA molar ratio of < 0.2 by circular dichroism titration; type: nucleic-acid assay; how it was run: as §1
AGS = test: Cytotoxicity against human AGS cells after 72 hrs by MTT assay; type: functional; how it was run: as §2
Calf thymus DNA [6] = test: Binding affinity to calf thymus DNA assessed as melting temperature at compound over DNA molar ratio of 0.1 at pH 7 by thermal denaturation assay; type: nucleic-acid assay; conditions: Bos taurus
How it was run: (§4)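 Thermal melting of ds-polynucleotide (ct-DNA or poly A-poly U) alone and with compound at the given r, Na-cacodylate pH 7.0, I = 0.05 mol dm^-3. Absorbance at 260 nm was followed versus temperature, with compound absorbance subtracted and the curve normalized. Tm was taken from the first-derivative maximum or by tangent. ΔTm = Tm(complex) − Tm(free nucleic acid).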

MCF7 = test: Cytotoxicity against human MCF7 cells after 72 hrs by MTT assay; type: functional; conditions: MCF7, 72 h; how it was run: as §2
NCI-H358 = test: Cytotoxicity against human NCI-H358 cells after 72 hrs by MTT assay; type: functional; conditions: NCI-H358, 72 h; how it was run: as §2
Calf thymus DNA [7] = test: Binding affinity to calf thymus DNA assessed as batochromic effect at compound over DNA molar ratio of 0.2 by fluorimetric titration; type: nucleic-acid assay; conditions: Bos taurus
How it was run: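 Fluorimetric titration of compound (about 1.0 × 10^-6 mol dm^-3) with ct-DNA. Excitation above 360 nm to avoid inner-filter effects. Na-cacodylate buffer, pH 7.0, I = 0.05 mol dm^-3. Emission at the maximum was plotted against c(ct-DNA). Ks and n were obtained by non-linear Scatchard fitting.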

Nucleic Acid [8] = test: Binding affinity to polu A-poly U assessed as melting temperature at compound over DNA molar ratio of 0.3 at pH 7 by thermal denaturation assay; type: nucleic-acid assay; how it was run: as §4
Calf thymus DNA [9] = test: Binding affinity to calf thymus DNA assessed as melting temperature at compound over DNA molar ratio of 0.3 at pH 7 by thermal denaturation assay; type: nucleic-acid assay; conditions: Bos taurus; how it was run: as §4
Calf thymus DNA [10] = test: Binding affinity to calf thymus DNA assessed as melting temperature at compound over DNA molar ratio of 0.2 at pH 7 by thermal denaturation assay; type: nucleic-acid assay; conditions: Bos taurus; how it was run: as §4
Calf thymus DNA [11] = test: Binding affinity to calf thymus DNA assessed as hyperchromic effect at compound over DNA molar ratio of 0.2 by UV-Vis spectra; type: nucleic-acid assay; conditions: Bos taurus; in the assay text read “hypochromic effect” for “hyperchromic effect”; how it was run: as §3
MIA PaCa-2 = test: Cytotoxicity against human MIAPaCa2 cells after 72 hrs by MTT assay; type: functional; conditions: MIA PaCa-2, 72 h; how it was run: as §2
Calf thymus DNA [12] = test: Binding affinity to calf thymus DNA assessed as DNA CD band at compound over DNA molar ratio of > 0.3 by circular dichroism titration; type: nucleic-acid assay; conditions: Bos taurus; how it was run: as §1
Calf thymus DNA [13] = test: Binding affinity to calf thymus DNA assessed as hyperchromic effect at compound over DNA molar ratio of 0.4 by UV-Vis spectra; type: nucleic-acid assay; conditions: Bos taurus; in the assay text read “hypochromic effect” for “hyperchromic effect”; how it was run: as §3
Nucleic Acid [14] = test: Binding affinity to ds-RNA assessed as RNA CD band at compound over RNA molar ratio of > 0.2 by circular dichroism titration; type: nucleic-acid assay; how it was run: as §1
Calf thymus DNA [15] = test: Binding affinity to calf thymus DNA assessed as hyperchromic effect at compound over DNA molar ratio of 0.5 by UV-Vis spectra; type: nucleic-acid assay; conditions: Bos taurus; in the assay text read “hypochromic effect” for “hyperchromic effect”; how it was run: as §3
HeLa [16] = test: Induction of cell cycle arrest in human HeLa assessed as accumulation at G0/G1-phase at 1x10'-6 M after 48 hrs by FACS analysis (RVb = 61.2+/-2.3%); type: functional
HeLa [17] = test: Induction of cell cycle arrest in human HeLa assessed as accumulation at G2/M-phase at 5x10'-6 M after 72 hrs by FACS analysis (RVb = 7.8+/-3.1%); type: functional
HeLa [18] = test: Induction of cell cycle arrest in human HeLa assessed as accumulation at G2/M-phase at 1x10'-6 M after 48 hrs by FACS analysis (RVb = 8.4+/-3.9%); type: functional
HeLa [19] = test: Induction of cell cycle arrest in human HeLa assessed as accumulation at S-phase at 1x10'-6 M after 24 hrs by FACS analysis (RVb = 27.7+/-4.2%); type: functional
HeLa [20] = test: Induction of cell cycle arrest in human HeLa assessed as accumulation at G0/G1-phase at 1x10'-6 M after 72 hrs by FACS analysis (RVb = 63.4+/-3.2%); type: functional
HeLa [21] = test: Induction of cell cycle arrest in human HeLa assessed as accumulation at S-phase at 1x10'-6 M after 48 hrs by FACS analysis (RVb = 30.4+/-3.7%); type: functional
HeLa [22] = test: Induction of cell cycle arrest in human HeLa assessed as accumulation at G0/G1-phase at 5x10'-6 M after 24 hrs by FACS analysis (RVb = 62.2+/-4.4%); type: functional
HeLa [23] = test: Induction of cell cycle arrest in human HeLa assessed as accumulation at G2/M-phase at 1x10'-6 M after 72 hrs by FACS analysis (RVb = 7.8+/-3.1%); type: functional
HeLa [24] = test: Induction of cell cycle arrest in human HeLa assessed as accumulation at G2/M-phase at 1x10'-6 M after 24 hrs by FACS analysis (RVb = 10.1+/-3.4%); type: functional
HeLa [25] = test: Induction of cell cycle arrest in human HeLa assessed as accumulation at G0/G1-phase at 5x10'-6 M after 72 hrs by FACS analysis (RVb = 63.4+/-3.2%); type: functional
HeLa [26] = test: Induction of cell cycle arrest in human HeLa assessed as accumulation at G2/M-phase at 5x10'-6 M after 24 hrs by FACS analysis (RVb = 10.1+/-3.4%); type: functional
HeLa [27] = test: Induction of cell cycle arrest in human HeLa assessed as accumulation at S-phase at 1x10'-6 M after 72 hrs by FACS analysis (RVb = 28.8+/-3.2%); type: functional
HeLa [28] = test: Induction of cell cycle arrest in human HeLa assessed as accumulation at G2/M-phase at 5x10'-6 M after 48 hrs by FACS analysis (RVb = 8.4+/-3.9%); type: functional
HeLa [29] = test: Induction of cell cycle arrest in human HeLa assessed as accumulation at S-phase at 5x10'-6 M after 48 hrs by FACS analysis (RVb = 30.4+/-3.7%); type: functional
HeLa [30] = test: Induction of cell cycle arrest in human HeLa assessed as accumulation at G0/G1-phase at 5x10'-6 M after 48 hrs by FACS analysis (RVb = 61.2+/-2.3%); type: functional
HeLa [31] = test: Induction of cell cycle arrest in human HeLa assessed as accumulation at S-phase at 5x10'-6 M after 24 hrs by FACS analysis (RVb = 27.7+/-4.2%); type: functional
HeLa [32] = test: Induction of cell cycle arrest in human HeLa assessed as accumulation at G0/G1-phase at 1x10'-6 M after 24 hrs by FACS analysis (RVb = 62.2+/-4.4%); type: functional
Calf thymus DNA [33] = test: Binding affinity to calf thymus DNA assessed as DNA CD band at compound over DNA molar ratio of > 0.2 by circular dichroism titration; type: nucleic-acid assay; conditions: Bos taurus; how it was run: as §1
HeLa [34] = test: Induction of cell cycle arrest in human HeLa assessed as accumulation at S-phase at 5x10'-6 M after 72 hrs by FACS analysis (RVb = 28.8+/-3.2%); type: functional

Activity (Calf thymus DNA [1])	Activity (Calf thymus DNA [4])	Activity (Nucleic Acid [5])	ΔTm (Calf thymus DNA [6])	Activity (Calf thymus DNA [7])	ΔTm (Nucleic Acid [8])	ΔTm (Calf thymus DNA [9])	ΔTm (Calf thymus DNA [10])	Activity (Calf thymus DNA [11])	Activity (Calf thymus DNA [12])	Structure (SMILES)	GI50 (Caco-2)	GI50 (HeLa [2])	GI50 at 72 h [3]	GI50 (HEp-2)	GI50 (AGS)	GI50 (MCF7)	GI50 (NCI-H358)	GI50 (MIA PaCa-2)	also measured
Active	Active	inactive	12.3 °C	Active	1.4 °C	> 16 °C	15.2 °C	Active	Active	N=C(NC1CCCC1)c1ccc(-c2sc(-c3ccc(C(=N)NC4CCCC4)cc3)c3c2OCCO3)cc1	41 µM	26.7 µM	50 µM	61.3 µM	45 µM	7.8 µM	62.2 µM	10.9 µM	
					0 °C	0 °C				N=C(Nc1ccccc1)c1sc(C(=N)Nc2ccccc2)c2c1OCCO2	134 µM	138 µM	79.5 µM	100 µM	114 µM	129 µM	112 µM	128 µM	
Active	Active	inactive	8.4 °C	Active	5.8 °C	12.3 °C	11.1 °C		Active	CC(C)NC(=N)c1ccc(-c2sc(-c3ccc(C(=N)NC(C)C)cc3)c3c2OCCO3)cc1	76.5 µM	72.3 µM	65.3 µM	9 µM	72.3 µM	67.5 µM	113 µM	13 µM	Activity (Calf thymus DNA [13]): Active; Activity (Nucleic Acid [14]): Active
Active	Active	inactive	12.2 °C	Active	12.6 °C	> 16 °C	> 16 °C		Active	N=C(N)c1ccc(-c2sc(-c3ccc(C(=N)N)cc3)c3c2OCCO3)cc1	13 µM	32.3 µM	7.1 µM	9.3 µM	116 µM	25 µM	33 µM	9.3 µM	Activity (Calf thymus DNA [15]): Active
Active	Active	inactive	9 °C	Active	5.2 °C	15 °C	9 °C	Active	Active	CC(C)CNC(=N)c1ccc(-c2sc(-c3ccc(C(=N)NCC(C)C)cc3)c3c2OCCO3)cc1	42.8 µM	18.8 µM	59.7 µM	9.9 µM	59.3 µM	7.3 µM	73.3 µM	4.9 µM	
Active	Active		10.8 °C	Active	17 °C	> 16 °C	14.3 °C			Cl.Cl.c1cc(-c2sc(-c3ccc(C4=NCCN4)cc3)c3c2OCCO3)ccc1C1=NCCN1	3.1 µM	1.5 µM	17 µM	3 µM	4.3 µM	2.7 µM	4.1 µM	9 µM	Activity (HeLa [16]): 59.6%; Activity (HeLa [17]): 21.1%; Activity (HeLa [18]): 7.3%; Activity (HeLa [19]): 30.2%; Activity (HeLa [20]): 62.2%; Activity (HeLa [21]): 33.1%; Activity (HeLa [22]): 53.3%; Activity (HeLa [23]): 11.9%; Activity (HeLa [24]): 14.4%; Activity (HeLa [25]): 46.4%; Activity (Calf thymus DNA [15]): Active; Activity (HeLa [26]): 17.6%; Activity (HeLa [27]): 25.9%; Activity (HeLa [28]): 18.5%; Activity (HeLa [29]): 37.3%; Activity (HeLa [30]): 44.2%; Activity (HeLa [31]): 29.1%; Activity (HeLa [32]): 55.4%; Activity (Calf thymus DNA [33]): Active; Activity (HeLa [34]): 32.5%
Active	Active	inactive	11.8 °C	Active	8.2 °C	> 16 °C	> 16 °C	Active	Active	c1cc(-c2sc(-c3ccc(C4=NCCCN4)cc3)c3c2OCCO3)ccc1C1=NCCCN1	101 µM	97.5 µM	82 µM	97.7 µM	81.7 µM	8.4 µM	98.7 µM	64.7 µM	
